The source of these data is article PMC2661818 (Psychopharmacology, 2008).

Counter-ions that a name gives are not always drawn. Like-named read-outs stand apart in the source and are kept apart here.

Series [1] relates to rats trained to discriminate 10 mg/kg cocaine, IP from saline. The format is in vivo, Sprague—Dawley rats. As to conditions: for Maximal cocaine responding: SEM in parentheses; for Maximal levels of cocaine responding: in each/all rearing groups (BMS, AFR, LMS). The essentials: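 Adult Sprague–Dawley rats (6 per rearing condition per sex) from BMS, LMS or AFR rearing, trained at 10 mg/kg IP (15-min pretreatment) vs saline. Tests: 10 consecutive responses on either manipulandum gave a pellet. Novel training-drug doses (0.56–18 mg/kg) in random order; pretreatment 1–120 min. Group mean % drug responding: ≥80% full, ≤20% saline-like. Rates as % of vehicle.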

Series [2] has as its system rats discriminating cocaine injections. The following applies: cited from earlier work; for Cocaine-like responding (partial): ref Witkin et al. 1991; for Substitution for the cocaine cue: reduced training dose (3.0 mg/kg cocaine), ref Terry et al. 1994.
The test system of series [3] is rats. As to conditions: ref Moffett et al. (2006a), cited from earlier work.
For series [4] the following is noted: rat, IP injection, cited from earlier work.
Series [5] deals with c-Fos. Briefly: Cocaine-induced c-Fos expression. It counts as in vivo, Sprague—Dawley rats. As to conditions: 10 mg/kg IP, 14 days.
A short description of series [6]: Plasma cocaine assessment by LC/MS/MS. The format is in vivo, Sprague—Dawley rats. The following applies: males, 10 mg/kg IP.
[7] abbreviates: females, all rearing conditions.

`Fc1ccc(C(OCCN2CCN(CCCc3ccccc3)CC2)c2ccc(F)cc2)cc1` [GBR12909, GBR12909 bismesylate hydrate]: the “Doses producing more cocaine-like responding” value in series [1] (females, AFR) is 5.6 to 18 mg/kg. In addition, the Maximal cocaine responding is listed as 80.28% in series [1] (females, AFR); 99.64% in series [1] (females, BMS); 83.39% in series [1] (females, LMS). Further, in series [1] (females, LMS), the “Doses producing more partial responding” value fell in the range of 3.2 to 10 mg/kg. The “Effect on rate of responding” value in series [1] (setting [7]) is given as “dose dependently decreased”; in series [1] (males, all rearing conditions) it was “dose dependently decreased rate of responding”. The Generalization profile entry in series [1] (males, AFR, two lowest doses (1.0–3.2 mg/kg)) is recorded as “partial cocaine responding”; in series [1] (males, BMS and LMS, two lowest doses (1.0–3.2 mg/kg)), “saline responding”.
Regarding `Oc1cc2c(cc1O)C(c1ccccc1)CNCC2` (stereo not shown) [SKF38393, SKF38393 hydrobromide], the “Cocaine-like responding (partial)” value in series [2] (10 mg/kg cocaine training dose) is listed as 20–80%. The “Substitution for the cocaine cue” value in series [2] was “substitute fully”. Further, the “Effect on rate of responding” value is recorded as “dose dependently decreased” in series [1] (setting [7]) and “dose-dependent decreases in rates” in series [1] (males, all rearing conditions). Moreover, the “Maximal levels of cocaine responding” value in series [1] (females) is “approximately 50%”. In addition, the Generalization profile entry was “partial generalization” in series [1] (males, AFR and LMS, 18 mg/kg); “partial generalization” in series [1] (males, all rearing conditions, 10 mg/kg). Also, the Maximal cocaine responding in series [1] (males, AFR) came out at 81.41%; in series [1] (males, BMS), 95.68%; in series [1] (males, LMS), 83.52%. For the same compound, the “Rates of responding (disrupted)” value in series [1] (males, BMS and AFR groups, 32 mg/kg) is recorded as under 0.20 mean responses per second.
In the case of `COC(=O)[C@H]1[C@@H](OC(=O)c2ccccc2)C[C@@H]2CC[C@H]1N2C` [cocaine, Cocaine hydrochloride], the Self-administration entry in series [3] (BMS rats) is “did not self administer cocaine above saline levels at any dose tested”. Further, the “Dose at which self-administration was acquired” value in series [3] (LMS rats) is given as 0.0625 mg/kg/infusion. In addition, the “Time to peak plasma” value in series [4] (ref Misra et al. 1974) is 4 h. Moreover, the “Elimination half-life (t1/2)” value in series [4] (ref Nayak et al. 1976) is 48 to 60 min. For the same compound, the “Fos-IR, cocaine- vs saline-treated” value in series [5] (AFR females, NAcc Core and central CPu) is recorded as “significantly greater Fos-IR”. Further, the “c-Fos expression, cocaine- vs saline-treated” value is on record as “trend for significantly greater c-Fos expression” in series [5] (AFR males, central and dorsomedial CPu); “never statistically significant differences” in series [5] (BMS males and females, any brain region examined). Also, the “c-Fos, cocaine- vs saline-treated” value in series [5] (LMS males, ICjM) is on record as “showed significance”. Further, the “Plasma cocaine levels, effect of time” value in series [6] is reported as “decreasing from 15 to 60 min”. Further, the “Effect on rate of responding” value is on record as “dose dependently decreased rate of responding” in series [1] (setting [7]) and “did not have an effect on rate of responding” in series [1] (males, all rearing conditions). Also, in series [1] (novel doses 0.56–18 mg/kg, all groups), the “Cocaine-appropriate responding as a function of dose” value was “dose-dependent increases in cocaine-appropriate responding”.
For `CCCN1CCC[C@@H]2Cc3n[nH]cc3C[C@H]21` [quinpirole, quinpirole hydrochloride], the “Generalization to the cocaine cue” value in series [2] (10 mg/kg cocaine training dose, ref Barrett and Appel 1989, Callahan et al. 1991, Callahan and Cunningham 1993) is listed as “full generalization”. Further, the “Cocaine-like responding (partial)” value in series [2] (10 mg/kg cocaine training dose) is 20–80%. Further, the “Substitution for the cocaine cue” value in series [2] is recorded as “substitute fully”. Further, the Generalization profile result in series [1] (females, all groups, doses of 0.061–0.18 mg/kg) is on record as “intermediate levels of responding”; in series [1] (males, LMS, all doses except 0.125 mg/kg), “only partial generalization”. In addition, the “Effect on rate of responding” value was “dose dependently decreased” in series [1] (setting [7]) and “dose dependently decreased the number of responses” in series [1] (males, all rearing conditions). The “Maximal levels of cocaine responding” value in series [1] (females) is recorded as about 80%.
